Measurements as given in ChEMBL document CHEMBL5653631, “A Potent and Selective ULK1 Inhibitor Suppresses Autophagy and Sensitizes Cancer Cells to Nutrient Stress” (iScience, 2018).
One block for each compound: values may come before it.

Assays:
[1] = biological target: T1, Serine/threonine-protein kinase Sgk3 (Homo sapiens) (UniProt Q96BR1); assay: Inhibition of human recombinant SGK3 at 500 nM in presence of ATP by radiometric assay relative to control
T1 sequence (whole entry): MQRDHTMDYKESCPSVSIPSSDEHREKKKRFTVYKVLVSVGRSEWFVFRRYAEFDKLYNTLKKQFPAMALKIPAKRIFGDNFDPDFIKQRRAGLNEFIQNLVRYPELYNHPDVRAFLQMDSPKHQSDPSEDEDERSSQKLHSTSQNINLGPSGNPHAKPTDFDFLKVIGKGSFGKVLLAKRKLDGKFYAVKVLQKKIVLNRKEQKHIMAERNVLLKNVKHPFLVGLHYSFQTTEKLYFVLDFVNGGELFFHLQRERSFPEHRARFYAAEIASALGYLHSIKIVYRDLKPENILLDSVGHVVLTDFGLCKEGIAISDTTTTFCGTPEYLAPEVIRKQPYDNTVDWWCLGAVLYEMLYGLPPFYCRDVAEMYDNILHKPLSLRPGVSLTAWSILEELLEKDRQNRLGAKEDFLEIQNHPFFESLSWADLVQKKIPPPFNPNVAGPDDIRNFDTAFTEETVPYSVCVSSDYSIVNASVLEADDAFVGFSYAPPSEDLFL

[2] = biological target: T2, MAP/microtubule affinity-regulating kinase 4 (Homo sapiens) (UniProt Q96L34); assay: Inhibition of human recombinant MARK4 at 500 nM in presence of ATP by radiometric assay relative to control
T2 sequence (whole entry): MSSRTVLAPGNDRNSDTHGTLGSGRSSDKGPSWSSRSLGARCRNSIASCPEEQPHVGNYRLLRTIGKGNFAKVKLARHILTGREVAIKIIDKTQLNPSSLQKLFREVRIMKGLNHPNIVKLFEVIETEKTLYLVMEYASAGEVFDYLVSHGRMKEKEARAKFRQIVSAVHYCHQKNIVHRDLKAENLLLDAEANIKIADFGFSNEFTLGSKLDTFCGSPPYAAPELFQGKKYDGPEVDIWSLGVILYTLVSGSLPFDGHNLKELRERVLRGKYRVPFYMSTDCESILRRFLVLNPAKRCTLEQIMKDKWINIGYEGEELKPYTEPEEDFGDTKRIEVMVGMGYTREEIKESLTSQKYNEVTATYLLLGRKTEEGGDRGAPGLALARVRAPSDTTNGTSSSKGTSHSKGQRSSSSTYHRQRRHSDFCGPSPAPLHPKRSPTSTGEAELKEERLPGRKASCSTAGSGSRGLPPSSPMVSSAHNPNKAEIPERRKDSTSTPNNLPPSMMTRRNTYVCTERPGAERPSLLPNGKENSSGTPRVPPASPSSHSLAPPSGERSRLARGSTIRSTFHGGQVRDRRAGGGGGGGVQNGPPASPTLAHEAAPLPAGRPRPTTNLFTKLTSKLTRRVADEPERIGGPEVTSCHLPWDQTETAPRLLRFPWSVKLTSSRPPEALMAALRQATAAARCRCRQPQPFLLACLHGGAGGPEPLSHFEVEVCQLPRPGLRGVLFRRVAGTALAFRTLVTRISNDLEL

[3] = biological target: RAC-beta serine/threonine-protein kinase (Homo sapiens) (UniProt P31751); assay: Inhibition of human recombinant AKT2 at 15 nM in presence of ATP by radiometric assay relative to control
RAC-beta serine/threonine-protein kinase (Homo sapiens), sequence (P31751 whole entry): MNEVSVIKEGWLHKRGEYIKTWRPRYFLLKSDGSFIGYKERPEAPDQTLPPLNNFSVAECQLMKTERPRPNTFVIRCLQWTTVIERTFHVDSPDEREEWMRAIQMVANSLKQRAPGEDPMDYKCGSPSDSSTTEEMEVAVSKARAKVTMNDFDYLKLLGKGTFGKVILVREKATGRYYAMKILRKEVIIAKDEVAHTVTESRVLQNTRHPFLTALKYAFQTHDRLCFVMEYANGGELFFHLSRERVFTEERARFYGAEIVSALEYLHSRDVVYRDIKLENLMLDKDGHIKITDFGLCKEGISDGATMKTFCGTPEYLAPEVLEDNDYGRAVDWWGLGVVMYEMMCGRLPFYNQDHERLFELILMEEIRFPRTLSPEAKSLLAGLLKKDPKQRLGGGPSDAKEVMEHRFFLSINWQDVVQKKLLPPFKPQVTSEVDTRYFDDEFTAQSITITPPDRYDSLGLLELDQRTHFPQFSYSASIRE
Summary of the method: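 Panel of 327 recombinant human kinases in radiometric activity assays, each screened in duplicate at a single inhibitor concentration; percent activity remaining relative to vehicle control, percent inhibition taken as 100 minus activity remaining.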

[4] = biological target: Ribosomal protein S6 kinase alpha-2 (Homo sapiens) (UniProt Q15349); assay: Inhibition of human recombinant RSK3 at 15 nM related to control ULK1
Ribosomal protein S6 kinase alpha-2 (Homo sapiens), sequence (Q15349 whole entry): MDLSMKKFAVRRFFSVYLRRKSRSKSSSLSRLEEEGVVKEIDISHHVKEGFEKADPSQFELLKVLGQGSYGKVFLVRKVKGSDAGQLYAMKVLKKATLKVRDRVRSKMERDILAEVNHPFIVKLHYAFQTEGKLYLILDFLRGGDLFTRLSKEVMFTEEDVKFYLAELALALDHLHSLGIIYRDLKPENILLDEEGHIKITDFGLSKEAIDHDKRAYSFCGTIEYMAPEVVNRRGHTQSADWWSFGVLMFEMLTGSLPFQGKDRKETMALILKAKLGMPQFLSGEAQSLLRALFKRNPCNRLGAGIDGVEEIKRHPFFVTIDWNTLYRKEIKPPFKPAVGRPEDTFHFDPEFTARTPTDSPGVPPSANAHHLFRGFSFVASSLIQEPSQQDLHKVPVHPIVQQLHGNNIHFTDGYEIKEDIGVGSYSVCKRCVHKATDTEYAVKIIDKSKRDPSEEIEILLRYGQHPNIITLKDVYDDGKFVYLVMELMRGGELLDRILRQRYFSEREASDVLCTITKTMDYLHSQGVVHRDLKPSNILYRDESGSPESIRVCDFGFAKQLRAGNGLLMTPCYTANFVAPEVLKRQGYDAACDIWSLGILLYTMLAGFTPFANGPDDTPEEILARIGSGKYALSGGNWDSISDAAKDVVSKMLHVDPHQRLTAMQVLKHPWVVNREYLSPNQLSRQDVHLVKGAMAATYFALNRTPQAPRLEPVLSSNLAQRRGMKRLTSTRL

[5] = biological target: T3, Ephrin type-B receptor 2 (Homo sapiens) (UniProt P29323); assay: Inhibition of human recombinant EphB2 at 40 nM related to control ULK1
T3 sequence (whole entry): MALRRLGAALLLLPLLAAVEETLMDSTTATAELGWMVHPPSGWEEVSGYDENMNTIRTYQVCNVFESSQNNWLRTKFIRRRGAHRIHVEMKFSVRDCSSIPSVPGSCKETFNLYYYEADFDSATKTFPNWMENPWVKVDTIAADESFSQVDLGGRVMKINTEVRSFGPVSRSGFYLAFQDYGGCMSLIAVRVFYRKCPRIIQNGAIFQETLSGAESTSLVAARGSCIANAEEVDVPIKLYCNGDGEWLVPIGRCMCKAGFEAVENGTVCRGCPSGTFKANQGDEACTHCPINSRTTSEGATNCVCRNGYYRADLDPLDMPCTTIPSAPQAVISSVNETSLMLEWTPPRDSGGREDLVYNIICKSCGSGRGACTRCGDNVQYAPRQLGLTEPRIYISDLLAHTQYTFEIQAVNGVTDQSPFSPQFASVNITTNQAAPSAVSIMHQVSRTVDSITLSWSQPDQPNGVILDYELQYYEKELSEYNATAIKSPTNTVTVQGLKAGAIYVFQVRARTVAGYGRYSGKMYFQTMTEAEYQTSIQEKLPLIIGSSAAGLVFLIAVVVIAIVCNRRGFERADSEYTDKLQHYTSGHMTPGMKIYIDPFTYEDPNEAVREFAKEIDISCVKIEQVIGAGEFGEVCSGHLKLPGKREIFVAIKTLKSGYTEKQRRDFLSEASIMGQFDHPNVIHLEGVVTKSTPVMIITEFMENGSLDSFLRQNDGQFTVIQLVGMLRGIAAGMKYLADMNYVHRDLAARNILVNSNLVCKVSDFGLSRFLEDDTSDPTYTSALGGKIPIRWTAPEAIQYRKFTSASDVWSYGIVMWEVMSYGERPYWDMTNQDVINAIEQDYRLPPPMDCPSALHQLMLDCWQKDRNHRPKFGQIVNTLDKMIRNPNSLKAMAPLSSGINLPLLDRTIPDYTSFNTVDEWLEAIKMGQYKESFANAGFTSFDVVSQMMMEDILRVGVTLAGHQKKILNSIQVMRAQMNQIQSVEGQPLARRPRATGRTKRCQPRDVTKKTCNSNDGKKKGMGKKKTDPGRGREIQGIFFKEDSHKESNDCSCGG

inhibition [1]: 1% | inhibition [2]: 58%
Structure (SMILES): CNC(=O)c1ccccc1Oc1nc(Nc2cc(OC)c(OC)c(OC)c2)ncc1Br

inhibition [3]: 0% | fold change (FC) [4]: 0.03
Structure (SMILES): CC(C)[C@H](NC(=O)c1cc(-c2cnn3cc(-c4ccc(OCCN5CCCCC5)cc4)cnc23)cs1)C(F)(F)F

fold change (FC) [5]: 0.05
Structure (SMILES): O=C(N[C@@H](C1CC1)C(F)(F)F)c1cc(-c2cnn3cc(-c4ccc(F)cc4)cnc23)cs1
